Columns and labels:
Type in all cases: protein assay
Heart phosphodiesterase [1] = target: T1, Heart phosphodiesterase (Bos taurus, UniProt Q01061+P14100+E1BN64); assay: Inhibition of cAMP phosphodiesterase in bovine heart; conditions: for IC50: read-out: I50
In short: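 I50 taken from a plot of uninhibited over inhibited velocity (V0/V) against inhibitor concentration, read where V0/V = 2. At least five inhibitor concentrations giving 25–75% inhibition were tested per inhibitor.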

[2] = target: Heart phosphodiesterase (Bos taurus) (UniProt Q01061+P14100+E1BN64); assay: Percent inhibition of bovine heart cAMP-phosphodiesterase at 10-20 uM
Heart phosphodiesterase [3] = target: T1, Heart phosphodiesterase; assay: Inhibition of bovine heart cAMP-phosphodiesterase (Insoluble)

SMILES | I50 (Heart phosphodiesterase [1]) [µM] | I50 (Heart phosphodiesterase [3]) | also measured
CCOc1ccc2c(c1)sc1[n+]2C(=O)C(CC)C(=O)N1CC1CCCCC1 (stereo not given) | 8 |  | inhibition [2]: 40%
CCC1C(=O)N(CC2CC2)c2sc3cc(C)c(C)cc3[n+]2C1=O (stereo not given) |  | Insoluble | 
CC(C)C1C(=O)N(CC2CC2)c2sc3ccccc3[n+]2C1=O (stereo not given) |  | Insoluble | 
CCC1C(=O)N(CC2CCCC2)c2sc3ccccc3[n+]2C1=O (stereo not given) | 102 |  | 
Cn1c(=O)c2nc[nH]c2n(C)c1=O [THEOPHYLLINE] |  |  | IC50 (Heart phosphodiesterase [1]): 412 µM
CCC1C(=O)N(CC)c2sc3ccccc3[n+]2C1=O (stereo not given) |  |  | IC50 (Heart phosphodiesterase [1]): 153 µM
CCC1C(=O)N=C2Sc3ccccc3N2C1=O (stereo not given) | 467 |  | 
CCOc1ccc2c(c1)sc1[n+]2C(=O)C(CC)C(=O)N1CC1CC1 (stereo not given) | 69 |  | 
COC(=O)c1cc(=O)n2c(sc3ccccc32)c1C(=O)OC |  | Insoluble | 
